Assay results pooled from the literature.
Lines come from different studies, so protocols differ.
Target: Ribosomal protein S6 kinase beta-1 (RPS6KB1, Homo sapiens, UniProt P23443)

For `COc1ncccc1-c1cnn2ccc(N3CCN(C(=O)OC(C)C)CC3)nc12`, the remaining binding was 100% (binding, competition with immobilised ligand; 1 µM).
`COc1cc(Nc2ncc(F)c(Nc3ccc4c(n3)NC(=O)C(C)(C)O4)n2)cc(OC)c1OC` gave an inhibition of 81% (binding; 10 µM).
The remaining binding of `Nc1ncc(-c2nc(N3CCOCC3)nc(N3CCOCC3)n2)c(C(F)F)n1` is reported as 76% (binding, competition with immobilised ligand; 10 µM).
The remaining binding of `Cn1cncc1[C@@](O)(COc1ccc(C#N)cc1-c1ccc(OC(F)(F)F)cc1)c1ccc(C#N)cc1` is reported as 94% (cell-free assay, competition with immobilised ligand; 1 µM).
`C#Cc1n[nH]c2c(-c3cn([C@@H](C)c4ccccn4)c(=O)[nH]c3=O)cc(F)cc12` has an inhibition of 10.2% (enzyme activity, inhibitor; 0.1 µM).
The remaining activity of `CC(C)(C)c1cc(C=C(C#N)C#N)cc(Br)c1O` is reported as 91.3% (enzyme activity, inhibitor; 0.5 µM).
`N#CC1(c2ccccn2)CCN(Cc2cc(C(=O)O)c(=O)n3ccccc23)CC1` gave a remaining binding of 96% (cell-free assay, competition with immobilised ligand; 1 µM).
With `C#Cc1n[nH]c2c(-c3cn([C@@H](C)c4ccccc4)c(=O)[nH]c3=O)cc(F)cc12` the inhibition was 18.6% (enzyme activity, inhibitor; 0.1 µM).
For `Cn1cc(-c2cccc(N3CCc4c(sc5c4CC(C)(C)C5)C3=O)c2CO)cc(Nc2ccncn2)c1=O`, the inhibition was 5% (enzyme activity, inhibitor; 1 µM).
`Cc1nn(C)cc1-c1nc2c(N3CCN(Cc4ccc(Cl)cc4)CC3)c(Cl)cnc2[nH]1` gave a remaining binding of 92% (binding, competition with immobilised ligand; 1 µM).
With `Cn1cc(-c2cc(F)cc(N3CCn4c(cc5c4CCCC5)C3=O)c2CO)cc(Nc2ccc(N3CCN(C4COC4)CC3)cn2)c1=O` the inhibition was 10% (enzyme activity, inhibitor; 0.1 µM).
`O=c1[nH]c2ccccc2n1C1CCN(Cc2ccc(-c3[nH]c4cc5ncnc5cc4nc3-c3ccccc3)cc2)CC1` gave a remaining signal of 101% (cell-free assay; 0.5 µM).
